Assay results from paper PMC11094421 (Clinical Cancer Research, 2024).

What was measured:
[1] = Treatment-emergent adverse events, first-in-human dose-escalation study; assay type: in vivo
How it was run: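 Safety set comprised all patients given ≥1 dose (N = 55; 5–270 mg, QD or BID schedules). TEAEs were counted from the first dose until 30 days after the last. Baseline was the last value before the first dose.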

[2] = Dose-limiting toxicities, MTD and RDE; assay type: in vivo, human
How it was run: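 Patients with metastatic or locally advanced unresectable solid tumors received test compound alone, fasting, QD from 5 mg upward, plus 2 weeks on/1 week off and 150 mg BID 4 days on/3 days off schedules. The DLT window was 21 days with a 30% target DLT rate. A Bayesian 2-parameter logistic model with overdose control and a schedule covariate gave posterior DLT probabilities (mean, percentiles). Analysis set N = 52.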

[3] = Noncompartmental PK of tuvusertib in plasma; assay type: in vivo, human
[4] = test system: immune cell subsets; experiment: Immunophenotyping of whole blood by flow cytometry; assay type: in vivo, human; conditions: doses ≥130 mg, on-treatment period; full recovery during treatment breaks
[5] = test system: circulating tumor DNA; experiment: Molecular response in plasma ctDNA; assay type: in vivo, human
[6] = test system: patients with advanced solid tumors; experiment: Objective response according to RECIST v1.1; assay type: in vivo, human
How it was run: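 Investigator-assessed objective response per RECIST v1.1, based on change in the sum of longest diameters of target lesions. Patients received the test compound once or twice daily on continuous or intermittent schedules.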

[7] = test system: ATM^mut non–small cell lung cancer (NSCLC) xenograft model; conditions: monotherapy; Supplementary Fig. S1; cited from earlier work
[8] = test system: ARID1A^mut gastric cancer xenograft model; conditions: monotherapy; Supplementary Fig. S1; cited from earlier work
[9] = test system: xenograft models of BRCA^mut high-grade serous ovarian cancer; conditions: monotherapy and combination with niraparib; cited from earlier work
[10] = lartesertib, niraparib, cisplatin, gemcitabine, irinotecan; preclinical; cited from earlier work

With `Cn1cncc1-c1c(F)cncc1NC(=O)c1c(N)nn2cc(F)cnc12` [Tuvusertib] the “Anemia TEAE” value ([1]; Any grade, all doses, N = 55) was 39 (71) n (%), the “Constipation TEAE” value ([1]; Any grade, all doses, N = 55) was 13 (24) n (%) and the “Fatigue TEAE” value ([1]; Any grade, all doses, N = 55) was 22 (40.0) n (%). The “Nausea TEAE” value ([1]; Any grade, all doses, N = 55) was 34 (62) n (%), the “Vomiting TEAE” value ([1]; Any grade, all doses, N = 55) was 21 (38) n (%) and the “Anemia TEAE” value ([1]; Grade ≥3, all doses, N = 55) was 20 (36) n (%). For the same molecule, the “Constipation TEAE” value ([1]; Grade ≥3, all doses, N = 55) was 0 n (%), the “Fatigue TEAE” value ([1]; Grade ≥3, all doses, N = 55) was 1 (2) n (%) and the “Nausea TEAE” value ([1]; Grade ≥3, all doses, N = 55) was 0 n (%). The “Vomiting TEAE” value ([1]; Grade ≥3, all doses, N = 55) was 3 (6) n (%), the “treatment-related AE anemia” value ([1]; across all dose levels) was 67% and the “treatment-related AE fatigue” value ([1]; across all dose levels) was 38%. The “treatment-related AE vomiting” value ([1]; across all dose levels) was 33%, the “TEAEs assessed as related to tuvusertib” value ([1]; all doses) was 87% and the “abnormal ECG readings, vital signs, high-grade laboratory abnormalities” value ([1]; all doses) was “No clinically significant abnormal ECG readings, vital signs or high-grade laboratory abnormalities were observed”. For the same molecule, the “patients who experienced at least one TEAE” value ([1]; all doses) was 95%, the “Any grade ≥3 TEAE” value ([1]; all doses, N = 55) was 26 (47) n (%) and the “Any serious TEAE” value ([1]; all doses, N = 55) was 15 (27) n (%). For the same molecule, the “Grade ≥3 TEAE related to tuvusertib” value ([1]; all doses, N = 55) was 19 (35) n (%), the “Serious TEAE related to tuvusertib” value ([1]; all doses, N = 55) was 3 (6) n (%) and the “TEAE leading to permanent tuvusertib discontinuation” value ([1]; all doses, N = 55) was 3 (6) n (%). The “TEAE leading to temporary tuvusertib discontinuation” value ([1]; all doses, N = 55) was 26 (47) n (%), the “TEAEs related to tuvusertib” value ([1]; all doses, N = 55) was 48 (87) n (%) and the “Any TEAE” value ([1]; all doses, N = 55, safety analysis set) was 52 (95) n (%). For the same molecule, the “constipation TEAE of any grade” value ([1]; at the MTD (n = 11)) was 36%, the “nausea TEAE of any grade” value ([1]; at the MTD (n = 11)) was 55% and the “vomiting TEAE of any grade” value ([1]; at the MTD (n = 11)) was 36%. For the same molecule, the “grade ≥3 TEAE anemia” value ([1]; at the RDE) was “none seen”, the “nausea TEAE of any grade” value ([1]; at the RDE (n = 7)) was 71% and the “anemia TEAE of any grade” value ([1]; overall) was 71%. For the same molecule, the “fatigue TEAE of any grade” value ([1]; overall) was 40%, the “grade ≥3 TEAE lymphocyte count decreased” value ([1]; overall) was 7% and the “grade ≥3 TEAE neutrophil count decreased” value ([1]; overall) was 7%. The “nausea TEAE of any grade” value ([1]; overall) was 62%, the “grade ≥3 TEAE anemia” value ([1]; overall, majority at doses ≥ MTD) was 36% and the “Grade ≥4 platelet count decreased” value ([1]; reported at dose levels exceeding the MTD) was 4%. For the same molecule, the “DLT anemia requiring blood transfusion” value ([2]; 130 mg QD) was 1/8, the “DLT anemia requiring blood transfusion” value ([2]; 150 mg BID 4 days on/3 days off) was 3/4 and the “DLT anemia requiring blood transfusion” value ([2]; 180 mg QD) was 3/10. The “median estimated DLT probability” value ([2]; 180 mg QD continuously) was 23%, the “upper boundary of the one-sided 95% credible interval of DLT probability” value ([2]; 180 mg QD continuously) was 37% and the “DLT anemia requiring blood transfusion” value ([2]; 220 mg QD 2 weeks on/1 week off) was 2/6. For the same molecule, the “DLT anemia requiring blood transfusion” value ([2]; 270 mg QD) was 1/4, the “DLT upper gastrointestinal hemorrhage and decreased platelet counts (one each)” value ([2]; 270 mg QD) was 2/4 and the “patients who experienced DLTs” value ([2]; as assessed by the SMC, observation period 21 days) was “Eleven”. The “median estimated DLT probability” value ([2]; intermittent 2 weeks on/1 week off schedule, no MTD formally established) was < 20%, the “DLTs that were events of anemia requiring blood transfusion” value ([2]; of eleven patients with DLTs) was 10 and the “dose proportionality of exposure” value ([3]; 5 to 270 mg) was “approximately dose proportional up to 180 mg QD and slightly more than proportional at higher doses”. For the same molecule, the “PK steady-state conditions achieved” value ([3]; cycle 1) was ≤ 8 days, the half-life ([3]; human, plasma, oral) was 1.2 to 5.6 h and the Tmax ([3]; human, plasma, po) was 0.5 to 3.5 h. The “monocytes and NK cell subsets” value [4] was “Transient decreases”, the “Complete MRs for any mutations” value ([5]; ARID1A) was 2/8 and the “Complete MRs for any mutations” value ([5]; ATRX) was 2/5. For the same molecule, the “Complete MRs for any mutations” value ([5]; BRCA1/2) was 2/11, the “Complete MRs for any mutations” value ([5]; DAXX) was 2/3 and the “MRs by tumor type” value ([5]; breast cancer, 1/3) was 33%. The “MRs by tumor type” value ([5]; other tumor types, 4/21) was 19%, the “MRs by tumor type” value ([5]; ovarian cancer, 5/10) was 50% and the “MRs observed (patients)” value ([5]; patients treated with more than 130 mg QD, 14/37) was 38%. The “patients showing a reduction in sum of tumor diameter” value ([5]; patients with MRs, 7/14) was 50%, the “patients showing a reduction in sum of tumor diameter” value ([5]; patients without MRs, 8/33) was 24% and the “MRs observed (patients)” value ([5]; the 10 patients who received lower doses) was “none”. The “patients with stable disease (RECIST v1.1)” value ([6]; 15 patients, all doses) was 27%, the “duration of disease stabilization” value ([6]; patient with unconfirmed partial response, 150 mg BID 4 days on/3 days off) was 9 months and the antitumor activity [7] was “antitumor activity as monotherapy”. The antitumor activity [8] was “antitumor activity as monotherapy”, the antitumor activity [9] was “antitumor activity as monotherapy and in combination with the PARP inhibitor niraparib” and the “synergy with other DDR-targeting treatments and DNA-damaging agents” value [10] was “pronounced synergy”.
